ChEMBL document CHEMBL1150674, “Trypanocidal diarylheptanoids from Aframomum letestuianum” (J Nat Prod, 2003)
In brackets after ≈: the same amount, converted by molar mass.

Tests used:
Assay type in all cases: functional, organism-based
[1] = tested on: Trypanosoma brucei rhodesiense; assay: Antitrypanosomal activity against Trypanosoma brucei rhodesiense KETRI 243 isolate after 48 hrs
Outline: (§1)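 Bloodstream-form trypanosomes were cultured in modified IMDM with 20% horse serum at 37 °C, in 24-well plates inoculated with 10^5 trypanosomes per well. Half the well volume was changed daily. Compounds were dissolved in DMSO, with a final DMSO concentration of at most 0.3%, and tested in duplicate at final concentrations of 0.1–100 µg/mL. Parasites were Coulter-counted at 48 h, and IC50 values were taken from semi-log plots. Each assay was run at least twice.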

[2] = tested on: Trypanosoma brucei brucei; assay: Antitrypanosomal activity against Trypanosoma brucei brucei Lab110 EATRO after 48 hrs; outline: as §1
[3] = tested on: Trypanosoma brucei rhodesiense; assay: Antitrypanosomal activity against Trypanosoma brucei rhodesiense KETRI 243 As 10-3 isolate after 48 hrs; outline: as §1

## O=C(CCc1ccc(O)cc1)CC(=O)CCc1ccc(O)cc1 [LETESTUIANIN C]
[1]
  IC50: 2.3 µg/mL (≈ 7.36 µM)
[2]
  IC50: 1.4 µg/mL (≈ 4.48 µM)
[3]
  IC50: 2.6 µg/mL (≈ 8.32 µM)

## O=C(/C=C(O)/C=C/c1ccc(O)cc1)CCc1ccc(O)cc1
[1]
  IC50: 2.8 µg/mL (≈ 9.02 µM)
[2]
  IC50: 2.6 µg/mL (≈ 8.38 µM)
[3]
  IC50: 1.3 µg/mL (≈ 4.19 µM)

## Nc1nc(N)nc(Nc2ccc([As]3SCC(CO)S3)cc2)n1 (stereo unspecified) [MELARSOPROL]
[1]
  IC50: 0.0005 µg/mL
[2]
  IC50: 0.002 µg/mL
[3]
  IC50: 0.005 µg/mL

## COc1cc(CCC(=O)/C=C(O)/C=C/c2ccc(O)cc2)ccc1O [LETESTUIANIN A]
[2]
  IC50: > 100 µg/mL

## COc1cc(/C=C/C(O)=C/C(=O)CCc2ccc(O)c(OC)c2)ccc1O [LETESTUIANIN B]
[1]
  IC50: > 100 µg/mL
[2]
  IC50: 67 µg/mL (≈ 181 µM)
[3]
  IC50: > 100 µg/mL

## N=C(N)c1ccc(OCCCCCOc2ccc(C(=N)N)cc2)cc1 [PENTAMIDINE]
[1]
  IC50: 0.0005 µg/mL (≈ 0.00147 µM)
[2]
  IC50: 0.0006 µg/mL (≈ 0.00176 µM)
[3]
  IC50: 0.004 µg/mL (≈ 0.0117 µM)
